Results published in ChEMBL document CHEMBL4699504, “7-Hydroxycoumarins Are Affinity-Based Fluorescent Probes for Competitive Binding Studies of Macrophage Migration Inhibitory Factor” (J Med Chem, 2020).
≈ marks a conversion by molar mass, not a printed value. One block for each compound: values may come before it. Calls of active or inactive are those of the source. The rule behind the calls is not given here.

Key:
[1] = molecular target: T1, Macrophage migration inhibitory factor (Homo sapiens, UniProt P14174); experiment: Inhibition of C-terminal His-tagged recombinant human MIF expressed in Escherichia coli BL21 (DE3) using 4-HPP as substrate preincubated for 10 mins followed by substrate addition by UV absorption spectrum analysis
T1 sequence (P14174 whole entry): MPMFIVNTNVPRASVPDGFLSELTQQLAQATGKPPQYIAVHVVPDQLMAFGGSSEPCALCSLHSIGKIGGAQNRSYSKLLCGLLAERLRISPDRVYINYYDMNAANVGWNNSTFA

[2] = molecular target: T1, Macrophage migration inhibitory factor; experiment: Displacement of 4'-(7-Hydroxy-2-oxo-2H-chromen-3-yl)-[1,1'-biphenyl]-4-carboxylic acid from C-terminal His-tagged recombinant human MIF expressed in Escherichia coli BL21 (DE3) preincubated for 10 mins followed by probe addition and measured after 10 mins by fluorescence assay
[3] = molecular target: T1, Macrophage migration inhibitory factor; experiment: Binding affinity to C-terminal His-tagged recombinant human MIF expressed in Escherichia coli BL21 (DE3) at 100 nM by fluorescence assay
In short: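 Fluorescent indicator displacement in PBS pH 7.4. Compound preincubated with MIF 10 min at RT, then 7-hydroxycoumarin indicator added for another 10 min at RT. Final MIF 100 nM, indicator 50 nM, DMSO 2.5%. Fluorescence read at Ex/Em 355/455 nm. EC50 for fluorescence recovery from nonlinear fit, converted to Kd with a displacement equation using indicator KS. Three independent experiments.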

[4] = molecular target: T2, Macrophage migration inhibitory factor (Homo sapiens) (UniProt P14174); experiment: Binding affinity to C-terminal His-tagged recombinant human MIF expressed in Escherichia coli BL21 (DE3) assessed as inhibition of MIF interaction with MBP-fused human CD74 up to 50 uM preincubated for 10 mins with CD74 followed by MIF addition and measured after 30 mins by ELISA; conditions: dose microM <=50, time 40.0 min
T2 sequence (whole entry): T1 sequence (P14174 whole entry)
In short: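 MIF (250 nM) coated on plates overnight at 4 °C, then blocked with 2% BSA for 1 h at RT. Inhibitor in DMSO premixed 10 min at RT with MBP–sCD74 (final 500 nM sCD74; inhibitor 1–100 μM), then added to wells for 30 min at RT. Bound sCD74 detected with rabbit anti-CD74 pAb and goat anti-rabbit HRP. No-inhibitor signal set to 100%, no-sCD74 signal to 0%. n = 3.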

A549 [5] = experiment: Inhibition of colony formation in human A549 cells at 100 uM incubated for 10 days by crystal violet staining based assay; type: functional, cell-based; conditions: time 10.0 day
In short: (§1)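 A549 seeded at 100 cells/well in RPMI with 10% FBS, overnight, then treated 10 days (0.2% DMSO final); fixed 4% paraformaldehyde, stained 0.5% crystal violet; colonies (>50 cells) counted vs 0.2% DMSO control; three independent experiments.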

[6] = molecular target: T2, Macrophage migration inhibitory factor (Homo sapiens); experiment: Inhibition of C-terminal His-tagged recombinant human MIF expressed in Escherichia coli BL21 (DE3) at 25 uM using 4-HPP as substrate preincubated for 10 mins followed by substrate addition by UV absorption spectrum analysis relative to control
[7] = Half life of compound in pH 7.4 PBS buffer at 100 nM; type: physicochemical; conditions: pH 7.4, 0.1 µM
In short: (§2)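 Fluorescence lifetime of 100 nM fluorophore in 1 mL PBS pH 7.4, measured alone or with 500 nM MIF.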

A549 [8] = experiment: Toxicity in human A549 cells assessed as reduction in cell viability up to 20 uM measured after 24 hrs by MTS assay; type: cell-based; conditions: a549, 24 h
In short: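 A549 cells treated 24 h; viability read by MTS assay.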

[9] = molecular target: T2, Macrophage migration inhibitory factor (Homo sapiens); experiment: Competitive inhibition of C-terminal His-tagged recombinant human MIF expressed in Escherichia coli BL21 (DE3) up to 50 nM using varying levels of 4-HPP as substrate preincubated for 10 mins followed by substrate addition by Lineweaver-burk plot analysis; conditions: dose nM <=50, time 10.0 min
[10] = molecular target: T2, Macrophage migration inhibitory factor (Homo sapiens); experiment: (§3) Binding affinity to C-terminal His-tagged recombinant human MIF expressed in Escherichia coli BL21 (DE3) assessed as inhibition of MIF interaction with MBP-fused human CD74 preincubated for 10 mins with CD74 followed by MIF addition and measured after 30 mins by ELISA; conditions: time 40.0 min
In short: (§4)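 MIF (250 nM, 100 μL) coated overnight at 4 °C, blocked 1 h with 2% BSA; inhibitor (1–100 μM) premixed 10 min with 500 nM MBP–sCD74, added 30 min at room temperature; bound sCD74 detected with rabbit anti-CD74 then HRP anti-rabbit, 30 min each; DMSO = 100%, no sCD74 = 0%; mean ± SD, n = 3.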

[11] = molecular target: T1, Macrophage migration inhibitory factor; experiment: as §3; in short: as §4
A549 [12] = experiment: Inhibition of colony formation in human A549 cells at 2.5 to 10 uM incubated for 10 days by crystal violet staining based assay; type: functional, cell-based; conditions: dose microM 2.5-10, time 10.0 day; in short: as §1
[13] = Solubility of compound in pH 7.4 phosphate buffer; type: physicochemical
In short: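 Solubility measured in PBS pH 7.4.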

[14] = molecular target: T2, Macrophage migration inhibitory factor (Homo sapiens); experiment: Inhibition of MIF (unknown origin) cultured in human A549 cells assessed as reduction in MIF-induced ERk phosphorylation at 10 uM preincubated with MIF for 10 mins followed by cell addition and measured after 10 mins by Western blot analysis; type: cell-based; conditions: time 20.0 min
In short: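 A549 (2 × 10^5/well) cultured overnight; 150 ng/mL endotoxin-free MIF preincubated 10 min with compound, then applied to cells 10 min at 37 °C (0.2% DMSO); lysates (30 μg protein) blotted; pERK/GAPDH ratio; four independent experiments.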

[15] = molecular target: T2, Macrophage migration inhibitory factor (Homo sapiens); experiment: Binding affinity to C-terminal His-tagged recombinant human MIF expressed in Escherichia coli BL21 (DE3) assessed as fluorescence quenching at 50 nM by fluorescence assay
In short: (§5)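 Equal volumes of fluorophore (diluted from 10 mM DMSO stock to 200 nM in PBS pH 7.4) and MIF dilution series (16–8000 nM) mixed, 10 min at room temperature; fluorescence read at Ex/Em 340/460 nm or 355/455 nm; KS from hyperbolic fit of specific binding curve; n = 3.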

[16] = molecular target: T2, Macrophage migration inhibitory factor (Homo sapiens); experiment: Binding affinity to C-terminal His-tagged recombinant human MIF expressed in Escherichia coli BL21 (DE3) assessed as fluorescence quenching at 50 nM in presence of CuSO4 by fluorescence assay
In short: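 Indicator displacement setup (100 nM MIF, 50 nM fluorophore, PBS pH 7.4) run with Cu2+ ions up to 200 μM; fluorescence read at Ex/Em 355/455 nm.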

Albumin = Albumin (Bos taurus, UniProt P02769); experiment: Binding affinity to bovine serum albumin assessed as fluorescence quenching at 50 nM by fluorescence assay; type: ADME; conditions: cattle, isolated protein, 0.05 µM
In short: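 Control for non-specific quenching: 50 nM fluorophore titrated with BSA (up to 800 nM) in PBS pH 7.4, fluorescence intensity compared against MIF titration.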

[17] = Half life of compound in pH 7.4 PBS buffer at 100 nM in presence of MIF; type: physicochemical; conditions: pH 7.4, 0.1 µM; in short: as §2
[18] = molecular target: T1, Macrophage migration inhibitory factor; experiment: Binding affinity to C-terminal His-tagged recombinant human MIF expressed in Escherichia coli BL21 (DE3) at 200 nM by fluorescence assay; in short: as §5
[19] = Emission property of the compound in pH 7.4 PBS buffer assessed as maximum emission wavelength at 200 nm by fluorescence spectra analysis; conditions: pH 7.4, 200 nM
[20] = molecular target: T2, Macrophage migration inhibitory factor (Homo sapiens); experiment: Binding affinity to C-terminal His-tagged recombinant human MIF expressed in Escherichia coli BL21 (DE3) at 100 nM in presence of 3-(3,4-Dimethoxyphenyl)-7-hydroxy-3,4-dihydro-2Hbenzo[e][1,3]oxazin-2-one by fluorescence assay
[21] = molecular target: T2, Macrophage migration inhibitory factor (Homo sapiens); experiment: Binding affinity to C-terminal His-tagged recombinant human MIF expressed in Escherichia coli BL21 (DE3) assessed as fluorescence quenching at 200 nM by fluorescence assay; in short: as §5
[22] = Absorption property of the compound in pH 7.4 PBS buffer assessed as maximum absorption wavelength at 100 uM by UV-vis spectra analysis; type: physicochemical; conditions: pH 7.4, 100 µM
In short: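 UV absorption spectra recorded at 100 μM compound in PBS pH 7.4 containing 5% (v/v) DMSO on a plate reader; wavelength of maximum absorbance taken.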

IC50 [1]: 1.76 µM
Ki [1]: 1.17 µM
Structure (SMILES): O=c1oc2cc(O)ccc2cc1-c1ccccc1

IC50 [1]: 2.78 µM
Ki [1]: 1.85 µM
Structure (SMILES): COc1ccccc1-c1cc2ccc(O)cc2oc1=O

Kd [2]: 5.6 µM
Ki [1]: 8 µM
Structure (SMILES): COc1ccc(C(=O)N/N=C/c2ccc(O)c(F)c2)cc1

IC50 [1]: 2.54 µM
Ki [1]: 1.69 µM
Structure (SMILES): O=c1oc2cc(O)ccc2cc1-c1ccc(F)cc1

Kd [2]: 4 µM
Structure (SMILES): Oc1ccc(-n2cc(-c3ccccn3)nn2)cc1

Kd [2]: 4.4 µM
Structure (SMILES): O=C(NCc1cn(-c2ccc(O)c(F)c2)nn1)c1cc2ccccc2[nH]1

inhibition [6]: 11%
Structure (SMILES): O=C(Nc1ccccc1)c1cc2ccc(O)cc2oc1=O

IC50 [1]: 2.19 µM
Ki [1]: 1.46 µM
Structure (SMILES): O=c1oc2cc(O)ccc2cc1-c1ccc2ccccc2c1

IC50 [1]: 1.93 µM
Ki [1]: 1.29 µM
Structure (SMILES): O=c1oc2cc(O)ccc2cc1-c1cccc(Cl)c1

inhibition [6]: 12%
Structure (SMILES): O=C(NCc1ccccc1)c1cc2ccc(O)cc2oc1=O

solubility ([13]; phosphate buffer): 10.8 µg/mL (≈ 28 µM)
Kd [2]: 1.4 µM
Structure (SMILES): O=C(NCc1cn(-c2ccc(O)c(F)c2)nn1)c1cc2cc(Cl)ccc2[nH]1

IC50 [1]: 19.1 µM
Ki [1]: 12.7 µM
Structure (SMILES): O=c1oc2cc(O)ccc2cc1-c1ccccc1Cl

solubility ([13]; phosphate buffer): 2.2 µg/mL (≈ 7.63 µM)
Kd [2]: 0.47 µM
Ki [1]: 0.44 µM
Structure (SMILES): Oc1ccc(-n2cc(-c3cc4ccccc4cn3)nn2)cc1

The next lines start with the compound.

Structure (SMILES): COc1ccc(N2Cc3ccc(O)cc3OC2=O)cc1OC
Kd [3]: 0.156 µM
inhibition [4]: inactive
Kd [2]: 0.11 µM
Ki [1]: 0.1 µM

Structure (SMILES): COC(=O)CC1CC(c2ccc(O)cc2)=NO1 (stereo not given)
inhibition (A549 [5]): Active
inhibition [4]: inactive

Structure (SMILES): COc1cccc(-c2cc3ccc(O)cc3oc2=O)c1
IC50 [1]: 1.85 µM
Ki [1]: 1.23 µM

Structure (SMILES): O=C(O)c1ccc(-c2ccc(-c3cc4ccc(O)cc4oc3=O)cc2)cc1
t1/2 [7]: 4.2 nanoseconds
Activity (A549 [8]): Non-Toxic
inhibition [9]: Active
inhibition [10]: Dose-dependent effect
IC50 [11]: 36 µM
inhibition (A549 [12]): Active
solubility ([13]; buffer): 18.8 µg/mL (≈ 52.5 µM)
inhibition [14]: Active
Ks [15]: 16 nM
Activity [16]: Active
Activity (Albumin): Not Active
t1/2 [17]: 4 nanoseconds
Kd [18]: 0.016 µM

Structure (SMILES): O=c1oc2cc(O)ccc2cc1-c1ccc(Br)cc1
IC50 [1]: 0.47 µM
Ki [1]: 0.31 µM

Structure (SMILES): CCOC(=O)c1cc2ccc(O)cc2oc1=O
IC50 [1]: 18.6 µM
Ki [1]: 12.4 µM

Structure (SMILES): O=c1oc2cc(O)ccc2cc1-c1ccc(I)cc1
IC50 [1]: 0.72 µM
Ki [1]: 0.48 µM

Structure (SMILES): O=c1oc2cc(O)ccc2cc1-c1ccc(Cl)cc1
IC50 [1]: 0.92 µM
Ki [1]: 0.61 µM

Structure (SMILES): COc1ccc(-c2cc3ccc(O)cc3oc2=O)cc1
Kd [3]: 0.39 µM
Activity [19]: 460 nm
Activity [20]: inactive
Activity [21]: Active
Activity [22]: 340 nm
IC50 [1]: 0.56 µM

Structure (SMILES): Cc1ccc(-c2cc3ccc(O)cc3oc2=O)cc1
IC50 [1]: 0.69 µM
Ki [1]: 0.46 µM
